Assay results collected from several papers.
Protocols differ between the studies behind these lines. pIC50: −log10 of the molar value.
Organism: Mycolicibacterium smegmatis
Effect on: microbial growth

Structure (SMILES)	test	system	conditions	quantity	value
CCc1ccc(-c2c[nH]c(N)n2)cc1	–	ATCC700084 MC^2155	48 h	MIC	100 µM
ON=C1C2CC3CC(C2)CC1C3	–	–	48 h	pIC50	< 3.30
COc1c(N2C[C@@H]3CCCN[C@@H]3C2)c(F)cc2c(=O)c(C(=O)O)cn(C3CC3)c12	–	ATCC14468	–	MIC90	0.12 µg/mL
Cc1ccc(-n2cc(CN3CCN(C(=O)c4c(C)nc5sc6ccccc6n45)CC3)nn2)cc1C	–	–	72 h	pIC50	5.24
CCCCOc1ccc(-c2c[nH]c(N)n2)cc1	–	ATCC700084 MC^2155	48 h	MIC	> 200 µM
NC[C@@H]1O[C@H](O[C@H]2[C@@H](O)[C@H](O[C@@H]3[C@@H](O)[C@H](N)C[C@H](N)[C@H]3O[C@H]3O[C@H](CO)[C@@H](O)[C@H](O)[C@H]3N)O[C@@H]2CO)[C@H](N)[C@@H](O)[C@@H]1O	broth dilution	–	72 h	MIC	1 µg/mL
Cc1nc2sc3ccccc3n2c1C(=O)N1CCN(Cc2cn(-c3cccc(Cl)c3)nn2)CC1	–	–	72 h	pIC50	4.28
O=C(O)CCCCCC1NC(=O)CS1 (racemic)	–	MC^2155	–	MIC90	10 µM
Cc1nc2sc3ccccc3n2c1C(=O)N1CCN(Cc2cn(-c3cccc([N+](=O)[O-])c3)nn2)CC1	–	–	72 h	pIC50	4.36
CC(C)=CCC/C(C)=C/COCCNC1C2CC3CC(C2)CC1C3 (stereo not drawn)	–	–	48 h	pIC50	~5.05
CCCCCCCCCc1cn(CCN2CCN(C(=O)c3c(C)nc4sccn34)CC2)nn1	–	–	72 h	pIC50	4.55
Cc1cc(N)c2ccccc2[n+]1CCCCCCCCCC[n+]1c(C)cc(N)c2ccccc21	disc diffusion	–	50 µg/disc	inhibition zone	18 mm
